Measurements: ChEMBL document CHEMBL1144006, “Phenylalanine-containing hydroxamic acids as selective inhibitors of class IIb histone deacetylases (HDACs)” (Bioorg Med Chem, 2008)
Non-standard residues stand in square brackets, D forms with d. Residues, ends and D or L forms follow the SMILES beside them. *: point of attachment. Asu = N[C@@H](CCCCCC(=O)O)C(=O)O; Aib = CC(C)(N)C(=O)O; NHOH = ON*

Key:
Rattus norvegicus = species: Rattus norvegicus; test: Selectivity for rat liver HDAC6 over rat liver HDAC1
Histone deacetylase 1 [1] = target: Histone deacetylase 1 (Homo sapiens, UniProt Q13547); test: Inhibition of FLAG-tagged HDAC1 expressed in human 293T cells; assay type: cell-based
In short: (§1)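 FLAG-HDAC1 or FLAG-HDAC6 was immunoprecipitated with M2 agarose from lysates of overexpressing 293T cells, washed in enzyme buffer and diluted 1:10. Bead suspension, inhibitor and unselective fluorogenic substrate ZMAL were incubated at 37 C for 180 min. The reaction was stopped with TSA/borate pH 9.5/NDA and read at ex 330/em 390 nm. IC50 came from a dilution series against 0% and 100% (TSA) inhibition standards. Selectivity is the ratio of HDAC1 to HDAC6 IC50.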

Histone deacetylase 1 [2] = target: T1, Histone deacetylase 1 (Rattus norvegicus, UniProt Q4QQW4); test: Inhibition of HDAC1 in rat liver extract
[3] = Inhibition of HDAC6 in rat liver extract
[4] = target: T2, Protein deacetylase HDAC6 (Homo sapiens, UniProt Q9UBN7); test: Inhibition of FLAG-tagged HDAC6 expressed in human 293T cells; assay type: cell-based
T2 sequence (Q9UBN7 whole entry): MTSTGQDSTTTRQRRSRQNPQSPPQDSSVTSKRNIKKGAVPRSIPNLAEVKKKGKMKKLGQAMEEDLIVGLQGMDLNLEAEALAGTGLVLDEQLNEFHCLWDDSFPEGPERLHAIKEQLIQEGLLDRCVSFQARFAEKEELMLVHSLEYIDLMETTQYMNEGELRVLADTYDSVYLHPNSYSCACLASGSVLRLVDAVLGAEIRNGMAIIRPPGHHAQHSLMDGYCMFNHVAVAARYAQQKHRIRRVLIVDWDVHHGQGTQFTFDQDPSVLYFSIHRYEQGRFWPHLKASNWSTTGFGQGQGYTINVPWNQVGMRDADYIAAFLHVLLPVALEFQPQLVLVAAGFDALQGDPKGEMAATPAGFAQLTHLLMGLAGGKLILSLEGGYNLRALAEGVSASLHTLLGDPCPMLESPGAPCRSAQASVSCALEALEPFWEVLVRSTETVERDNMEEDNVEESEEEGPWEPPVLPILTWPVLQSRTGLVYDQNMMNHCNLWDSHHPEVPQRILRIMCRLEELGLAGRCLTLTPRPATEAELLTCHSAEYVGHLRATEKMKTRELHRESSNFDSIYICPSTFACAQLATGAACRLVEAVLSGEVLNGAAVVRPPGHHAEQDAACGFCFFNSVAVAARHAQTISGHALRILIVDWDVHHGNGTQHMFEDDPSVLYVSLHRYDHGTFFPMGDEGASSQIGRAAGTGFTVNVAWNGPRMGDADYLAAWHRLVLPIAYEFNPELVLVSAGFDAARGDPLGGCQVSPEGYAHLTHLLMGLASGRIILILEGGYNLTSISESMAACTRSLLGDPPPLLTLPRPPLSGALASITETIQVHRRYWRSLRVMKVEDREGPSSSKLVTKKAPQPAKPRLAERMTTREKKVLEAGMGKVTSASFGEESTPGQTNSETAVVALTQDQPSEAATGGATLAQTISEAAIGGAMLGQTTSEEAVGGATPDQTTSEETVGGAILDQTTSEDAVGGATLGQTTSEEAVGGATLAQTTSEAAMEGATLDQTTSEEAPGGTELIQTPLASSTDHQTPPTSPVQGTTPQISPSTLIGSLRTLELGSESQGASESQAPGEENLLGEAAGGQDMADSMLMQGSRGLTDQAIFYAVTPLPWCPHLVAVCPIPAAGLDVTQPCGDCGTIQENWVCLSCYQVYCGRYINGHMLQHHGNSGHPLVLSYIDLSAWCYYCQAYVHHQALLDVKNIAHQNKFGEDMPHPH

Homo sapiens = species: Homo sapiens; test: Selectivity for human FLAG-tagged HDAC6 over human FLAG-tagged HDAC1; in short: as §1
MCF7 = test: Cytotoxicity against human MCF7 cells after 48 hrs by One aqueous proliferation assay; assay type: functional, cell-based; conditions: MCF7, 48 h
In short: (§2)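 Cells seeded at 5000 per well, with compound or DMSO vehicle added 24 h after seeding. Incubated 48 h at 37 C, three replicates per concentration. Growth was read by MTS absorbance at 490 nm. GI50 is the concentration reducing cell number by 50% versus control.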

[5] = Inhibition of HDAC6 in rat liver extract by trypsin assay
In short: (§3)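 Same rat liver extract and the subtype-selective substrates (Z-(propionyl)Lys-AMC for HDAC1, Boc(Ac)Lys-(F3-AMC) for HDAC6), incubated with inhibitor at 37 C. After incubation the reaction was developed with trypsin instead of NDA. IC50 was taken from a dilution series against 0% and 100% (TSA) inhibition standards.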

Histone deacetylase 1 [6] = target: T1, Histone deacetylase 1; test: Inhibition of HDAC1 in rat liver extract by trypsin assay; in short: as §3
HeLa = test: Cytotoxicity against human HeLa cells after 48 hrs by One aqueous proliferation assay; assay type: functional, cell-based; in short: as §2
Jurkat = test: Cytotoxicity against human Jurkat cells after 48 hrs by One aqueous proliferation assay; assay type: functional, cell-based; in short: as §2
SQ20B = test: Cytotoxicity against human SQ20B cells after 48 hrs by One aqueous proliferation assay; assay type: functional, cell-based; in short: as §2
MCF-10A = test: Cytotoxicity against human MCF10A cells after 48 hrs by One aqueous proliferation assay; assay type: functional, cell-based; in short: as §2
PC-3 = test: Cytotoxicity against human PC3 cells after 48 hrs by One aqueous proliferation assay; assay type: functional, cell-based; conditions: PC-3, 48 h; in short: as §2

Sequence of Histone deacetylase 1 (Homo sapiens, UniProt Q13547) (Q13547 whole entry): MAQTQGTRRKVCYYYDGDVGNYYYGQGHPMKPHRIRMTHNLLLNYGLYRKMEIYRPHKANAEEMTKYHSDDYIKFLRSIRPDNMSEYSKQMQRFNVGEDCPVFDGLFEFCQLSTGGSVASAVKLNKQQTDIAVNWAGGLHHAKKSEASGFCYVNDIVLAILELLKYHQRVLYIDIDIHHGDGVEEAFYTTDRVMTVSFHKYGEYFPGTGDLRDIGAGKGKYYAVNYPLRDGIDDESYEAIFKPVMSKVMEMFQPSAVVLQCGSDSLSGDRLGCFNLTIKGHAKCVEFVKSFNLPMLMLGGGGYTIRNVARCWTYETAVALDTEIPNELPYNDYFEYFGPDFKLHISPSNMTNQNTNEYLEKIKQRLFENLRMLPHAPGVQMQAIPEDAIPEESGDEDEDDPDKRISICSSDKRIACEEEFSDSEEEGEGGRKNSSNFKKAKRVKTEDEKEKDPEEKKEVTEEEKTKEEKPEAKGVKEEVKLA
T1 sequence (Q4QQW4 whole entry): as the sequence (Q13547 whole entry) above, with R8K, D399E, E424D, L481M counted along it

Row | SMILES | Ratio IC50 (Rattus norvegicus) | IC50 (Histone deacetylase 1 [1]) [µM] | IC50 (Histone deacetylase 1 [2]) [µM] | IC50 [3] [µM] | IC50 [4] [µM] | Ratio IC50 (Homo sapiens) | IC50 (MCF7) [µM] | IC50 [5] [µM] | IC50 (Histone deacetylase 1 [6]) [µM] | IC50 (HeLa) [µM] | IC50 (Jurkat) [µM] | IC50 (SQ20B) [µM] | IC50 (MCF-10A) [µM] | IC50 (PC-3) [µM]
1 | COC(=O)[C@H](Cc1ccc(-c2ccco2)cc1)NC(=O)CCCCCCC(=O)NO | 1.11 | 2.61 | 7.53 | 6.76 | 4.49 | 0.58 | 1.5 | – | – | – | – | – | – | –
2 | COC(=O)[C@H](Cc1ccc(-c2ccc3ccccc3c2)cc1)NC(=O)CCCCCCCC(=O)NO | 1.38 | 10.5 | – | – | 2.85 | 3.7 | 4 | 3.76 | 5.19 | – | – | – | – | –
3 | COC(=O)[C@H](Cc1ccc(-c2ccoc2)cc1)NC(=O)CCCCCCCC(=O)NO | 4.46 | 10.3 | 3.03 | 0.68 | 1.05 | 9.81 | 32 | – | – | 21 | 4 | 35 | 44 | 10
4 | COC(=O)[C@H](Cc1ccc(-c2ccoc2)cc1)NC(=O)CCCCCCC(=O)NO | 1.41 | 6.35 | 3.18 | 2.25 | 1.13 | 5.62 | 1.5 | – | – | – | – | – | – | –
5 | COC(=O)[C@H](Cc1ccc(-c2cccs2)cc1)NC(=O)CCCCCCC(=O)NO | 0.98 | 5.07 | 0.57 | 0.58 | 9.99 | 0.51 | 4 | – | – | 3 | 0.4 | 6 | 8 | 1.8
6 | COC(=O)[C@H](Cc1ccc(-c2cccs2)cc1)NC(=O)CCCCCCCC(=O)NO | 3.04 | 16.8 | 2.55 | 0.84 | 4.09 | 4.1 | 4 | – | – | – | – | – | – | –
7 | COC(=O)[C@H](Cc1ccc(-c2ccsc2)cc1)NC(=O)CCCCCCC(=O)NO | 1.18 | 3.34 | 0.59 | 0.5 | 4.02 | 0.83 | 1.5 | – | – | – | – | – | – | –
8 | COC(=O)[C@H](Cc1ccc(-c2ccc(-c3ccccc3)cc2)cc1)NC(=O)CCCCCCC(=O)NO | 0.17 | 0.96 | 0.13 | 0.78 | 0.69 | 1.39 | 0.8 | – | – | – | – | – | – | –
9 | COC(=O)[C@H](Cc1ccc(Br)cc1)NC(=O)CCCCCCCC(=O)NO | 3.1 | 28.4 | 2.11 | 0.68 | 4.67 | 6.09 | 0.9 | – | – | – | – | – | – | –
10 | COC(=O)[C@H](Cc1ccc(-c2ccc(-c3ccccc3)cc2)cc1)NC(=O)CCCCCCCC(=O)NO | 1.3 | 38.3 | 8.76 | 6.76 | 14.7 | 2.6 | 3.8 | – | – | – | – | – | – | –
11 | COC(=O)[C@H](Cc1ccc(-c2ccccc2)cc1)NC(=O)CCCCCCCC(=O)NO | 0.28 | 9.54 | 1.68 | 6.1 | 2.33 | 4.09 | 21 | – | – | 7 | 2.7 | 33 | 42 | 9.9
12 | COC(=O)[C@H](Cc1ccc(-c2ccco2)cc1)NC(=O)CCCCCCCC(=O)NO | 5.19 | 9.76 | 2.44 | 0.47 | 2.33 | 4.19 | 18 | – | – | – | – | – | – | –
13 | CN(C)c1ccc(C(=O)NCCCCCCC(=O)NO)cc1 | 3 | 2.96 | 0.24 | 0.08 | 0.75 | 3.95 | – | – | – | – | – | – | – | –
14 | COC(=O)[C@H](Cc1ccc(-c2ccccc2)cc1)NC(=O)CCCCCCC(=O)NO | 0.76 | 1.22 | 0.44 | 0.58 | 1.05 | 1.16 | 5 | – | – | – | – | – | – | –
15 | CC1(C)NC(=O)[C@H](CCCCCC(=O)NO)NC(=O)[C@H]2CCCN2C(=O)[C@H](Cc2ccccc2)NC1=O (cyclo([Aib]F[dP][Asu](NHOH))) | 0.09 | 0.0004 | 0.021 | 0.23 | 0.04 | 0.01 | – | – | – | – | – | – | – | –
16 | COC(=O)[C@H](Cc1ccc(Br)cc1)NC(=O)CCCCCCC(=O)NO | 0.64 | 22.9 | 3.19 | 4.98 | – | 13.5 | 22 | – | – | 15 | 3 | 25 | > 50 | > 50
17 | COC(=O)[C@H](Cc1ccc(-c2ccsc2)cc1)NC(=O)CCCCCCCC(=O)NO | 3.72 | 19.2 | 3.01 | 0.81 | 1.77 | 10.8 | 17 | – | – | 10 | 2.8 | 37 | 32 | 10
18 | COC(=O)[C@H](Cc1ccc(-c2ccc3ccccc3c2)cc1)NC(=O)CCCCCCC(=O)NO | 0.69 | 2.98 | 0.63 | 0.91 | 1.17 | 2.55 | 1.9 | – | – | – | – | – | – | –
